Measurements taken from ChEMBL document CHEMBL4346670, “Discovery of Novel Janus Kinase (JAK) and Histone Deacetylase (HDAC) Dual Inhibitors for the Treatment of Hematological Malignancies” (J Med Chem, 2019).

Columns and labels:
[1] = biological target: Cyclin-dependent kinase 6 (Homo sapiens) (UniProt Q00534); assay: Inhibition of recombinant human CDK6 at 20 nM using Ulight-CFFKNIVTPRTPPPSQGK-amide as substrate measured after 60 mins by LANCE assay relative to control
Outline: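 Single-concentration screen within an 85-kinase panel run by a contract lab, with each compound tested at 20 nM and 200 nM. Human recombinant enzymes were used. Activity was quantified as phosphorylation of a peptide substrate read by LANCE time-resolved detection, and inhibition was expressed relative to control, using the same format as the JAK assay.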

[2] = biological target: Mitogen-activated protein kinase 8 (Homo sapiens) (UniProt P45983); assay: Inhibition of recombinant human JNK1 at 200 nM using Ulight-CFFKNIVTPRTPPPSQGK-amide as substrate measured after 60 mins by LANCE method relative to control
Outline: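 Part of an 85-kinase selectivity panel run by a contract lab, with the test compound at 20 nM and at 200 nM. Each human recombinant kinase's phosphorylation of its peptide substrate was measured following the JAK assay method. Activity is given as percent inhibition.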

[3] = biological target: Ribosomal protein S6 kinase alpha-4 (Homo sapiens) (UniProt O75676); assay: Inhibition of recombinant human MSK2 at 20 nM using biotinyl-beta […] AAAARARTSSFAEPG after 15 mins by HTRF method relative to control
Homo sapiens = species on record: Homo sapiens; assay: Inhibition of recombinant human PKA at 20 nM using Ulight-RRRSLLE peptide as substrate measured after 10 mins by LANCE assay relative to control

Sequence of Cyclin-dependent kinase 6 (Homo sapiens) (Q00534 whole entry): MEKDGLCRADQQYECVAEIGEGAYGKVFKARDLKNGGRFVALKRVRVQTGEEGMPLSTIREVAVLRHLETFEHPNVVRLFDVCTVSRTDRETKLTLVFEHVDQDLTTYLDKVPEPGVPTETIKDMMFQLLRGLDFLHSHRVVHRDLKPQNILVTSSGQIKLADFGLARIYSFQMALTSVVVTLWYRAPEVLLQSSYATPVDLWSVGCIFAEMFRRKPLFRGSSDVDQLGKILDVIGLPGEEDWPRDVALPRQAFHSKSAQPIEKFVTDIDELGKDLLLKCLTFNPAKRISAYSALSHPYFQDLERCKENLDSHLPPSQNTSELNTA
Sequence of Mitogen-activated protein kinase 8 (Homo sapiens) (P45983 whole entry): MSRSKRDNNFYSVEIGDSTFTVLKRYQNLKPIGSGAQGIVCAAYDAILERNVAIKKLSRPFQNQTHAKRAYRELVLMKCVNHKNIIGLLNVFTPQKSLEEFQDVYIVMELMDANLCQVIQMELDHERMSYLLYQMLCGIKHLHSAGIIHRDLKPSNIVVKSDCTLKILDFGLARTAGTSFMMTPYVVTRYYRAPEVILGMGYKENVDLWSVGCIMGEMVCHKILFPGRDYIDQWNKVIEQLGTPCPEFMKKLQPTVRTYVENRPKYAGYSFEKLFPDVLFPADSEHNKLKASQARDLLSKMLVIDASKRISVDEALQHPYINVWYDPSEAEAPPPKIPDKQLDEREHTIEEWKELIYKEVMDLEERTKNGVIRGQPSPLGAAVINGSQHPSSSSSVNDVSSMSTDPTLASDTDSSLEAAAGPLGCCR
Sequence of Ribosomal protein S6 kinase alpha-4 (Homo sapiens) (O75676 whole entry, looked up): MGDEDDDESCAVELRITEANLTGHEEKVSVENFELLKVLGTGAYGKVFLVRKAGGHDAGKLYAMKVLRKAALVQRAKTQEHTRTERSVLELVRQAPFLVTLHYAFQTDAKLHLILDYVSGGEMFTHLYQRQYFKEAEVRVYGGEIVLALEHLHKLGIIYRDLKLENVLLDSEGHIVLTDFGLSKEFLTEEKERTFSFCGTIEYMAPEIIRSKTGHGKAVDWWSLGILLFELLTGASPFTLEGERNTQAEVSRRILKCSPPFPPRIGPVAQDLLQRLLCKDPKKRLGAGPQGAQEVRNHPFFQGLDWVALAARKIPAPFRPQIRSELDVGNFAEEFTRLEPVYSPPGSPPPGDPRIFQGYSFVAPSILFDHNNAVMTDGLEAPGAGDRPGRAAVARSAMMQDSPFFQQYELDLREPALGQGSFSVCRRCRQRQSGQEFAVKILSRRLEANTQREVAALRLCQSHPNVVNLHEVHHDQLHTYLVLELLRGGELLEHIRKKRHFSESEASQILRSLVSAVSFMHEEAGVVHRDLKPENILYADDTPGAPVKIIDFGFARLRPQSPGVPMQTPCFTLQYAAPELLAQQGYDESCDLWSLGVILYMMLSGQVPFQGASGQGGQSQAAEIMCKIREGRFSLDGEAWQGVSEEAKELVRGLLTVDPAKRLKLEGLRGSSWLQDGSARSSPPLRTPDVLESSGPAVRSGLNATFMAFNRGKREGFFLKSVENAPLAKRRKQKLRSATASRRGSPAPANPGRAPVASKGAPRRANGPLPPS

In the case of `O=C(CCCCCn1cc(Nc2ncc(Cl)c(Nc3ccc(Cl)cc3)n2)cn1)NO`, the inhibition [1] is reported as 10%, the inhibition [2] is reported as 13% and the inhibition [3] is reported as -2%. For the same compound, the inhibition (Homo sapiens) was -10%.
